# STAT3 blocker: reduces IL-6 driven STAT3 reporter signal; U3A cells, IL-6 STAT3-luciferase reporter, luminescence; host cell line lacks STAT1; inhibition, % at 5.5 µM; 190,000 compounds, 0.89% hits;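 active = inhibition above the mean inhibition across all screened compounds plus 3 SD, cut at about 44% in these data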;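 note: 0% = DMSO only wells and 100% = 100 µM nifuroxazide control wells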
# APP 5'UTR act: APP 5'UTR luciferase reporter activation. AID 1276. 190,000 compounds, 1% hits. SH-SY5Y APP 5'UTR luciferase reporter, luminescence; zero percent = DMSO vehicle wells. activation, % at 2 µM;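 active = activation above a set limit, based on mean plus 3 SD of controls, cut at about 140% in these data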
# NF-kB neuron act: compounds increasing NF-kB expression in human neuronal cells; NF-kB reporter expression; active compounds read high; fold change at 12.5 µM; 190,000 compounds, 1.6% hits; in the data active = fold change above about 3.3
# STAT1 blocker: inhibitors of IFN-gamma induced STAT1 signaling; NIH 3T3 STAT1-luciferase reporter, luminescence; inhibition, % at 5.5 µM; 200,000 compounds, 0.35% hits;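 active = inhibition above a set limit, the mean inhibition across all tested compounds plus 3 SD, cut at about 34% in these data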;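 note: 0% = IFN-gamma with DMSO and 100% = IFN-gamma with 300 µM nifuroxazide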
# STAT1 act-1: STAT1 signaling activation; activation (% of control), % at 5.5 µM; 200,000 compounds, 2.6% hits; NIH 3T3 STAT1-luciferase reporter, IFN-gamma, luminescence; 100% = IFN-gamma alone, no compound;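 active = activation above the screen-wide mean activation plus 3 SD, cut at about 130% in these data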;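 note: raw ratio to IFN-gamma control signal so 100% means no change and 0% no light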
# STAT3 act-1: STAT3 signaling activation; 190,000 compounds, 0.91% hits; activation (% of control), % at 5.6 µM; U3A cells, IL-6 STAT3-luciferase reporter, luminescence; 100% = signal with IL-6 EC80 alone;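 active = activation above the screen-wide mean of compound activation plus 3 SD, cut at about 130% in these data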;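 note: 0% = background luminescence of wells with medium and substrate only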
#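 Test system: human U3A cells carrying STAT3-luciferase construct; control set: IL-6-only wells as 100% reference; timing: compound pre-incubation 1 h before IL-6, then 6 h stimulation at 37 °C; also added: IL-6 stimulus at 33 ng/mL final; evaluation: % activation versus median of IL-6-stimulated wells; detection: reporter luminescence signal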
# STAT3 act-2: confirmation of STAT3 signaling activators | U3A STAT3-luciferase reporter, IL-6 potentiation, luminescence; U3A cells lack STAT1; 100 means same as IL-6 alone | shares compounds with STAT3 act-1 | potentiation (% of control), % at 5.7 µM | AID 1267 | 1,200 compounds, 64% hits;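 active = percent activation of the STAT3 luciferase reporter above a set limit taken from the earlier primary screen, cut at about 130% in these data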;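 note: 0% = background signal of medium plus substrate and 100% = median of IL-6 with DMSO wells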
# NFkB act 2: activates NF-kappaB, counter-screen to STAT3 activators | human cells, NF-kappaB reporter activation | shares compounds with STAT3 act-1 | activation (% of control), % at 5.7 µM | 1,200 compounds, 11% hits; in the data active = activation above about 120%;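 note: reporter induced by TNF-alpha stimulation; 100% = median of stimulated DMSO wells and 0% = no signal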
# STAT1 act-2: counter-screen for STAT3 activators: STAT1 activation; shares compounds with STAT3 act-1; NIH 3T3 STAT1-luciferase reporter, IFN-gamma, luminescence; activation (% of control), % at 5.7 µM; 1,200 compounds, 13% hits; AID 1318;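 active = activation above the solvent-only control well mean plus 3 SD, set per screening run, cut at about 120% in these data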;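 note: 100% = IFN-gamma with DMSO median signal so 100% means no change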
# * marks the source's active call; other numbers are inactive results; nt = not tested or not shown. A selection: hits, their analogues and other compounds. The true share with any hit is near 5.1%.
SMILES,STAT3 blocker,APP 5'UTR act,NF-kB neuron act,STAT1 blocker,STAT1 act-1,STAT3 act-1,STAT3 act-2,NFkB act 2,STAT1 act-2
CCN(CC)C(=O)N1CCc2ccccc21,-40,-1,1.2,4,96,146*,151*,105,101
O=C(CCCSc1nc2ccccc2s1)NCc1ccco1,-56,-3,0.84,-1,101,150*,136*,101,97
Cc1ccc(/C=N/NC(=O)Cc2c[nH]c3ccccc23)c(C)c1,-41,9,1,1,99,142*,130,101,91
CC(C(=O)N1CCc2ccccc21)N1CCc2ccccc2C1 (stereo not drawn),-47,11,1,6,94,146*,119,103,102
Cc1ccc(N)c2c1OCCC2=O,-48,17,0.99,16,85,137*,137*,108,90
Cc1cccc(Nc2nnc(SC/C(O)=C(\C#N)c3nc4ccccc4[nH]3)s2)c1,-55,0,0.92,10,91,143*,153*,102,95
CCc1ccc(NC(=O)c2cnc3scc(C)n3c2=O)cc1,-68,61,2.1,-32,126,154*,165*,115,138*
CCCOC(=O)C1=C(C)OC23OC(N)=C(C#N)C12C(=O)c1ccccc13 (stereo not drawn),0,2,0.88,6,94,101,nt,nt,nt
Cc1ccc(CC2S/C(=C(/C#N)C(=O)NCc3ccco3)N(c3ccccc3)C2=O)cc1 (stereo not drawn),14,4,1,0,100,96,nt,nt,nt
Cc1c(/C=C/C(=O)c2cccs2)cnn1C,6,11,2.3,-8,104,98,nt,nt,nt
CC(C)(C)Nc1c(-c2ccc(O)cc2)nc2ccc(Cl)cn12,26,34,1.4,2,97,81,nt,nt,nt
Cc1ccc(C)n1NC(=O)c1ccccc1O,-55,2,1.2,1,99,153*,151*,105,97
CCN1CCCC1CNC(=O)c1cc2c(-c3ccc(Cl)cc3)nn(C)c2s1 (stereo not drawn),-72,-1,0.51,6,94,170*,156*,106,91
Cc1ccc(NC(=O)CC2Nc3ccccc3NC2=O)cc1Cl (stereo not drawn),-46,38,nt,-7,106,138*,109,110,109
CC1(NC(=S)N(CCO)CCO)CCS(=O)(=O)C1 (stereo not drawn),-4,-9,1.3,-2,102,107,nt,nt,nt
CC(C)c1nnc(NC(=O)CCC(=O)NCc2cccs2)s1,9,5,1,-2,102,97,nt,nt,nt
Cc1cc(C(=O)COC(=O)c2ccc(Br)o2)c(C)n1Cc1ccco1,-5,56,1.1,-18,115,112,nt,nt,nt
CCCN=C(C)c1c(-c2ccccc2)[nH]n(-c2nc3ccccc3s2)c1=O,6,27,1.6,-9,108,100,nt,nt,nt
Cc1ccc(NC(=O)CSc2nnc(-c3cccs3)o2)cc1S(=O)(=O)N(C)C,9,52,nt,-14,114,97,nt,nt,nt
CC(=O)Nc1ccc(/C=N/Nc2nc3ccccc3[nH]2)cc1,-8,20,1.6,-16,115,102,nt,nt,nt
C#CCn1c(=NC(=O)c2ccc(S(=O)(=O)N3CCc4ccccc4C3)cc2)sc2cc(S(N)(=O)=O)ccc21,-57,5,1.1,-1,100,144*,138*,113,102
Cc1onc(-c2c(Cl)cccc2Cl)c1C(=O)N/N=C(\N)COc1ccc(Cl)cc1,17,-13,1,3,97,94,nt,nt,nt
CC(C)c1ccc(CNc2c([N+](=O)[O-])c(=O)oc3ccccc23)cc1,10,2,1.1,11,90,92,nt,nt,nt
O=C(NCc1ccco1)c1cccn2c(=O)c3cc4ccccc4cc3nc12,-109,-28,0.91,-1,101,196*,162*,113,105

# Screening results deposited in PubChem by several laboratories.
